Results collected from several papers.
Lines come from different studies, so protocols differ.
Read-out: cell growth or viability

SMILES	cell line	technique	concentration	time	endpoint	value
COc1ccc(-c2ccc(-c3ccc(C(=N)N)nc3)s2)cc1Cl	SNB-75	SRB			GI50	1430 nM
COc1ccc(C2=Nn3c(NN=C4C(=O)Nc5ccc(OC)cc54)nnc3SC2)cc1	SNB-75	SRB	10 µM		inhibition	16%
COc1ccc(-c2ccc(-c3ccc(C(=N)N)nc3)s2)cc1	UACC-257	SRB			GI50	1800 nM
COc1cc(Nc2nccc(-c3cnn4nc(OC)ccc34)n2)cc(C(F)(F)F)c1	RKO	ATP luminescence			IC50	270 nM
Oc1ccc(Nc2nc(-c3ccc(Cl)cc3)cs2)cc1	WM35	MTS		48 h	IC50	10300 nM
COc1ccc(/C=C\c2cc(OC)c(OC)c(OC)c2)cc1O	CCRF-CEM			48 h	CC50	36 nM
CC(C)C[C@H](NC(=O)[C@H](Cc1ccccc1)NC(=O)c1cnccn1)B(O)O	EPLC-272H	ATP luminescence			IC50	8.6 nM
COc1cccc(-c2cn(-c3cc(=O)oc4ccc(Br)cc34)nn2)c1	CCRF-CEM			48 h	CC50	10300 nM
O=C(N/N=C/c1c(O)ccc2ccccc12)c1cc(-c2ccc3ccccc3c2)n[nH]1	WM35	MTS		24 h	IC50	37000 nM
